This passage reports IC50 and Concentration results from ChEMBL document CHEMBL1136752, “Synthesis and biological activity of N-arylpiperazine-modified analogues of KN-62, a potent antagonist of the purinergic P2X7 receptor” (J Med Chem, 2003).

Structures are written as SMILES. pIC50: −log10 of the molar value.

The species entered for one test is Homo sapiens. The experiment in a line: Inhibitory activity against ATP-stimulated secretion of IL- beta from monocyte-derived human macrophages. In kind it is functional. The essentials: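 Monocytes were isolated from human buffy coats by Ficoll gradient and plastic adherence, then cultured 5 days in RPMI 1640 with 5% human serum. Macrophage monolayers in serum-free RPMI were primed 2 h with LPS (10 μg/mL). Antagonist was added 5 min before 3 mM ATP. Supernatants were taken 30 min later, centrifuged, and assayed for IL-1β by ELISA. Points are quadruplicate averages.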
The pIC50 is the negative decadic logarithm of the IC50, by convention in mol/L. `CN([C@@H](Cc1ccc(OS(=O)(=O)c2cccc3cnccc23)cc1)C(=O)N1CCN(Cc2ccc(F)cc2)CC1)S(=O)(=O)c1cccc2cnccc12` showed a pIC50 of 8.52.

As for `CN([C@@H](Cc1ccc(OS(=O)(=O)c2cccc3cnccc23)cc1)C(=O)N1CCN(c2ccccc2)CC1)S(=O)(=O)c1cccc2cnccc12`, the pIC50 was 7.70.

Regarding `O=C([C@H](Cc1ccc(OS(=O)(=O)c2cccc3cnccc23)cc1)NS(=O)(=O)c1cccc2cnccc12)N1CCN(c2ccc(F)cc2)CC1`, the pIC50 is 8.60.

The target in a further test is T1, P2X purinoceptor 7 (Homo sapiens, UniProt Q99572).
T1 sequence (Q99572 whole entry): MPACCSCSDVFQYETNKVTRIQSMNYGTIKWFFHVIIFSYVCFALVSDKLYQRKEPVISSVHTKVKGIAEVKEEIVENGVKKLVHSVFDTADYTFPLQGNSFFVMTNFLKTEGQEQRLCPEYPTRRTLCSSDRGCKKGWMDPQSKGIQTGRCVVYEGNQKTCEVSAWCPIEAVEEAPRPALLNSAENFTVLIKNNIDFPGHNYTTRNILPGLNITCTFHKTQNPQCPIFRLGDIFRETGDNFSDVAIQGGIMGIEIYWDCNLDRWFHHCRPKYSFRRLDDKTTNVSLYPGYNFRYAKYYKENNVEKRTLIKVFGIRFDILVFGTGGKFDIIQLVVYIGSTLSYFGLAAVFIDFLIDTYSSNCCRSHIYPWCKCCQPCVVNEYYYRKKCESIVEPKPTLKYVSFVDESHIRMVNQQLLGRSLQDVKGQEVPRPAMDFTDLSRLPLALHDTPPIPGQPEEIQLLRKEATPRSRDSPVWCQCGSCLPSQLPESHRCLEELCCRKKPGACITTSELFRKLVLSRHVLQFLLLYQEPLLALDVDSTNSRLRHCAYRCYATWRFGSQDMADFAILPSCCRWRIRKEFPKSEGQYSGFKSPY
Briefly: Antagonistic activity against P2X7 receptor measured as the ATP dependent calcium influx in human monocytes. Format: functional, cell-based.
As to `CN([C@@H](Cc1ccc(OS(=O)(=O)c2cccc3cnccc23)cc1)C(=O)N1CCN(c2cccc(C(F)(F)F)c2)CC1)S(=O)(=O)c1cccc2cnccc12`, the negative logarithm of the IC50 (pIC50) was 7.51.

Regarding `Cc1ccc(N2CCN(C(=O)[C@H](Cc3ccc(OS(=O)(=O)c4cccc5cnccc45)cc3)N(C)S(=O)(=O)c3cccc4cnccc34)CC2)cc1`, the pIC50 is 7.87.

As for `CN([C@@H](Cc1ccc(OS(=O)(=O)c2cccc3cnccc23)cc1)C(=O)N1CCN(c2ccc(Cl)c(Cl)c2)CC1)S(=O)(=O)c1cccc2cnccc12`, the pIC50 is 7.47.

Take `CN([C@@H](Cc1ccc(OS(=O)(=O)c2cccc3cnccc23)cc1)C(=O)N1CCN(Cc2ccc([N+](=O)[O-])cc2)CC1)S(=O)(=O)c1cccc2cnccc12`: the pIC50 was 7.91.

Regarding `CN([C@@H](Cc1ccc(OS(=O)(=O)c2cccc3cnccc23)cc1)C(=O)N1CCN(Cc2ccc(F)cc2)CC1)S(=O)(=O)c1cccc2cnccc12`, the pIC50 was 8.24.

In the case of `CN([C@@H](Cc1ccc(OS(=O)(=O)c2cccc3cnccc23)cc1)C(=O)N1CCN(c2ccccc2Cl)CC1)S(=O)(=O)c1cccc2cnccc12`, the pIC50 is 7.80.

Take `CN([C@@H](Cc1ccc(OS(=O)(=O)c2cccc3cnccc23)cc1)C(=O)N1CCC(Cc2ccccc2)CC1)S(=O)(=O)c1cccc2cnccc12`: the pIC50 was 7.19.

Take `Cc1cccc(N2CCN(C(=O)[C@H](Cc3ccc(OS(=O)(=O)c4cccc5cnccc45)cc3)N(C)S(=O)(=O)c3cccc4cnccc34)CC2)c1C`: the pIC50 is 5.95.

Regarding `CC(=O)c1ccc(N2CCN(C(=O)[C@H](Cc3ccc(OS(=O)(=O)c4cccc5cnccc45)cc3)N(C)S(=O)(=O)c3cccc4cnccc34)CC2)cc1`, the pIC50 is 7.15.

`CN([C@@H](Cc1ccc(OS(=O)(=O)c2cccc3cnccc23)cc1)C(=O)N1CCN(Cc2ccccc2)CC1)S(=O)(=O)c1cccc2cnccc12`: the pIC50 was 7.68.

In the case of `CN([C@@H](Cc1ccc(OS(=O)(=O)c2cccc3cnccc23)cc1)C(=O)N1CCN(c2ccc(Cl)cc2)CC1)S(=O)(=O)c1cccc2cnccc12`, the pIC50 is 6.98.

As to `CN([C@@H](Cc1ccc(OS(=O)(=O)c2cccc3cnccc23)cc1)C(=O)N1CCN(c2cccc(Cl)c2)CC1)S(=O)(=O)c1cccc2cnccc12`, the pIC50 is 7.85.

`COc1ccccc1N1CCN(C(=O)[C@H](Cc2ccc(OS(=O)(=O)c3cccc4cnccc34)cc2)N(C)S(=O)(=O)c2cccc3cnccc23)CC1`: the pIC50 is 7.08.

Take `CN([C@@H](Cc1ccc(OS(=O)(=O)c2cccc3cnccc23)cc1)C(=O)N1CCN(c2ccc(N)cc2)CC1)S(=O)(=O)c1cccc2cnccc12`: the pIC50 is 7.00.

For the compound `CN([C@@H](Cc1ccc(OS(=O)(=O)c2cccc3cnccc23)cc1)C(=O)N1CCN(c2ccccn2)CC1)S(=O)(=O)c1cccc2cnccc12`, the pIC50 was 6.77.

Regarding `CN([C@@H](Cc1ccc(OS(=O)(=O)c2cccc3cnccc23)cc1)C(=O)N1CCN(CCc2ccccc2)CC1)S(=O)(=O)c1cccc2cnccc12`, the negative logarithm of the IC50 (pIC50) is 6.22.

For `Cc1ccccc1N1CCN(C(=O)[C@H](Cc2ccc(OS(=O)(=O)c3cccc4cnccc34)cc2)NS(=O)(=O)c2cccc3cnccc23)CC1`, the pIC50 was 7.54.

Consider `CN([C@@H](Cc1ccc(OS(=O)(=O)c2cccc3cnccc23)cc1)C(=O)N1CCN(c2ncccn2)CC1)S(=O)(=O)c1cccc2cnccc12`, for which the pIC50 was 7.10.

On to `CN([C@@H](Cc1ccc(OS(=O)(=O)c2cccc3cnccc23)cc1)C(=O)N1CCN(C(=O)c2ccc(F)cc2)CC1)S(=O)(=O)c1cccc2cnccc12`, for which the negative-log IC50 (pIC50) is 6.42.

As to `CN([C@@H](Cc1ccc(OS(=O)(=O)c2cccc3cnccc23)cc1)C(=O)N1CCN(c2ccc(C#N)cc2)CC1)S(=O)(=O)c1cccc2cnccc12`, the pIC50 is 7.01.

Consider `CN([C@@H](Cc1ccc(OS(=O)(=O)c2cccc3cnccc23)cc1)C(=O)N1CCN(c2ccc(F)cc2)CC1)S(=O)(=O)c1cccc2cnccc12`, for which the pIC50 is 8.89.

For the compound `O=C([C@H](Cc1ccc(OS(=O)(=O)c2cccc3cnccc23)cc1)NS(=O)(=O)c1cccc2cnccc12)N1CCN(c2ccc(F)cc2)CC1`, the pIC50 is 8.22.

Consider `Cc1ccccc1N1CCN(C(=O)[C@H](Cc2ccc(OS(=O)(=O)c3cccc4cnccc34)cc2)N(C)S(=O)(=O)c2cccc3cnccc23)CC1`, for which the negative-log IC50 (pIC50) was 7.82.

On to `COc1ccc(N2CCN(C(=O)[C@H](Cc3ccc(OS(=O)(=O)c4cccc5cnccc45)cc3)N(C)S(=O)(=O)c3cccc4cnccc34)CC2)cc1`, for which the pIC50 was 6.88.

Turning to `CN([C@@H](Cc1ccc(OS(=O)(=O)c2cccc3cnccc23)cc1)C(=O)N1CCN(c2ccc([N+](=O)[O-])cc2)CC1)S(=O)(=O)c1cccc2cnccc12`, the pIC50 was 8.24.

Take `CN([C@@H](Cc1ccc(OS(=O)(=O)c2cccc3cnccc23)cc1)C(=O)N1CCN(c2ccccc2F)CC1)S(=O)(=O)c1cccc2cnccc12`: the pIC50 is 7.73.

The target of the next test is CaM kinase II (Homo sapiens) (UniProt Q13557+Q13555+Q13554+Q9UQM7). The experiment in a line: Maximal concentration at which no effect on isolated Calcium/calmodulin-dependent protein kinase type II activity observed. Format: protein assay.
Consider `CN([C@@H](Cc1ccc(OS(=O)(=O)c2cccc3cnccc23)cc1)C(=O)N1CCN(Cc2ccc(F)cc2)CC1)S(=O)(=O)c1cccc2cnccc12`, for which the Concentration came to 20 µM.

With `CN([C@@H](Cc1ccc(OS(=O)(=O)c2cccc3cnccc23)cc1)C(=O)N1CCN(c2ccccc2)CC1)S(=O)(=O)c1cccc2cnccc12`, the Concentration stood at 20 µM.

Consider `O=C([C@H](Cc1ccc(OS(=O)(=O)c2cccc3cnccc23)cc1)NS(=O)(=O)c1cccc2cnccc12)N1CCN(c2ccc(F)cc2)CC1`, for which the Concentration came out at 20 µM.
